The list is not random: actives were taken first. Their share in the collection is about 2.4%.
BB579 growth dn – yeast BB579 growth reduction in restrictive medium; S. cerevisiae BB579 growth, OD615, 48 h; inhibition, % at 10 µM; hit rate 0.51% among 140,000; AID 804;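 active means inhibition above a set limit, 3 SD over the mean compound inhibition, cut at about 44% in these data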
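System: Saccharomyces cerevisiae DeaD strain BB579, replicative lifespan model yeast. Buffer or medium: restrictive glucose-based CSMM-D medium. Doses: one dose, 10 µM compound with 0.25% DMSO. Timing: 4 h preincubation and 48 h exposure at 30 °C. Detection: turbidity as optical density at 615 nm. Benchmarks: amphotericin B 10 µg/mL, positive.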
Efa HMGR inh – blocks class II HMG-CoA reductase of Enterococcus faecalis; purified E. faecalis HMGR, NADPH absorbance 340 nm kinetic; inhibition, % at 10 µM; hit rate 0.41% among 190,000; AID 1066;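 active means inhibition above a set limit, the median over all tested compounds plus 3 SD, cut at about 9.5% in these data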;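 further: enzyme runs in reverse so mevalonate oxidation gives rising NADPH absorbance; 0% = complete reaction with DMSO and 100% = background rate lacking mevalonate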
Yeast lifespan up – extends the lifespan of yeast; inhibition of the nicotinamide effect, % at 10 µM; S. cerevisiae growth with nicotinamide, OD615; deaD strain in restrictive glucose medium; AID 775; hit rate 0.68% among 130,000;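 active means inhibition above a set limit, placed 3 SD over the median of all compounds, cut at about 26% in these data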;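 further: 0% = nicotinamide-treated wells and 100% = cells grown without nicotinamide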
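Buffer or medium: CSMM-D glucose medium, restrictive; test system: modified budding yeast, DeaD strain; compound: single dose 10 µM compound, 0.25% DMSO; schedule: culture preincubation 4 h, compound exposure 48 h, both 30 °C; detection: optical density (absorbance) at 615 nm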
Measles CPE – protection of cells from measles virus | Measles virus-infected cells, CPE protection, absorbance | hit rate 1.5% among 140,000 | protection (pct of control), % at 4 µM; in the data active means protection mostly above about 24%, no sharp cut-off; inactive means mostly below about 26%
Arbovirus inh – antivirals against arbovirus infection; arbovirus infection cell-based antiviral screen; inhibition, % at 10 µM; hit rate 0.37% among 200,000; AID 1251; in the data active means inhibition above about 30%
Rad51 HR inh – blocks human Rad51 in homologous recombination; Q06609; hRad51 DNA strand exchange, fluorescence dequenching; inhibition, % at 10 µM; hit rate 0.085% among 200,000; AID 1385;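 active means inhibition above 40% at the single screening dose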;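 further: 0% = DMSO control wells and 100% = blanks with heterologous ssDNA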
Target sequence (Q06609 whole entry, looked up): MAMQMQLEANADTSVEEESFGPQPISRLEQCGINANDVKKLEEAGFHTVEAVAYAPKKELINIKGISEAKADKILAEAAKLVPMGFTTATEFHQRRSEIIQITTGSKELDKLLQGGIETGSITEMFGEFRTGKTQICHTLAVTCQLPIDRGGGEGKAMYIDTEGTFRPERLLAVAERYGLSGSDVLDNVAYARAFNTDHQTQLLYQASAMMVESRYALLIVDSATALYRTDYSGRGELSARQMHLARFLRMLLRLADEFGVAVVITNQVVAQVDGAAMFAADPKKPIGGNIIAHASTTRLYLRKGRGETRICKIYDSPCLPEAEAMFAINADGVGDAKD
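System: human Rad51 nucleoprotein filaments preassembled on unlabelled ssDNA. Reagent: labelled 47-mer dsDNA for strand exchange. Schedule: 30-min compound preincubation and 15-min exchange, both room temperature. Measured by: FRET fluorescence dequenching, excitation 485 nm, emission 520 nm. Read-out: Fluorescence-based percent inhibition, control- and blank-normalised. Benchmarks: plate controls and plate blanks.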
Active calls of the source: *; nt = not tested or not shown.

SMILES | BB579 growth dn | Efa HMGR inh | Yeast lifespan up | Measles CPE | Arbovirus inh | Rad51 HR inh
CCCSc1nc2c(cnn2-c2ccc(C)c(C)c2)c(=O)[nH]1 | -22.2 | 4.0 | -9.5 | 8.9 | -0.1 | 1.9
COc1cc(OC)c(C2SCCS2)c(OC)c1 | -22.9 | -1.3 | -0.1 | 33.1* | -1.8 | 6.0
CCC1CCCCN1C(=O)c1cccc(S(=O)(=O)Nc2cc(C(F)(F)F)ccc2Cl)c1 (configuration not stated) | -30.4 | -4.5 | 2.8 | 5.5 | 8.1 | -2.5
Cc1ccc(C(=O)C2C(=O)c3ccccc3C2=O)cc1 | -43.7 | -0.2 | 69.3* | 29.5 | 9.3 | -4.2
Cc1cc(/C=C2/C(=O)NN(c3ccccc3)C2=O)c(C)n1-c1ccc(O)cc1 | -2.6 | -6.9 | 7.6 | 20.2 | -14.8 | nt
COc1cc(C(=O)OCC(=O)c2cc(C)n(C)c2C)cc(NC(=O)c2ccco2)c1OC | -31.3 | -3.7 | -1.5 | 53.0* | 8.6 | -8.7
O=C(COc1ccccc1)Nc1nc2ccccc2[nH]1 | -4.5 | -7.6 | -10.5 | 4.0 | 3.8 | 5.8
O=S(=O)(Cc1cc(NCc2ccccc2)nc(-c2ccccn2)n1)c1ccccc1 | nt | -1.7 | nt | nt | 3.2 | -15.2
Cc1cc(C)c2c(=O)[nH]c(SCC(=O)c3ccc(C)c(C)c3)nc2n1 | nt | -7.2 | nt | nt | 34.9* | -5.2
CN1CCN(Cc2cc(COCc3ccccc3)c3cccnc3c2O)CC1 | 50.5* | -2.6 | -3.4 | 0.3 | -38.1 | -0.9
CCCCc1cc(=O)oc2cc(C)c(CN3CCCC3)c(O)c12 | -45.1 | 2.2 | 46.2 | 5.7 | 16.3 | -4.8
CCOC(=O)NC(NCc1ccccc1)(C(F)(F)F)C(F)(F)F | -23.7 | -4.8 | 3.0 | 43.7* | 5.4 | 5.4
COc1ccc(NC(=O)CSc2nncs2)cc1S(N)(=O)=O | nt | nt | nt | nt | nt | -4.8
Cn1c(SCC(=O)Nc2ccccc2)nc(O)cc1=O | 61.6* | 1.1 | -4.7 | 4.8 | 4.1 | -8.4
CC(=O)Nc1ccc(NC(=O)C(C)N2CCN(S(=O)(=O)c3ccc(C)cc3)CC2)cc1 (configuration not stated) | nt | -5.2 | nt | nt | 9.3 | 7.3
CN(C)c1ccc(N=Nc2ccccc2C(=O)OCC(=O)Nc2ccccc2C(F)(F)F)cc1 | -24.4 | -0.2 | 28.8* | 4.2 | -3.0 | 7.6
O=C(CSc1cccc[n+]1[O-])C12CC3CC(CC(C3)C1)C2 | nt | -3.9 | nt | nt | 9.1 | 1.2
CC(C)c1ccc(S(=O)(=O)Nc2ccc(SC(F)F)cc2)cc1 | -47.1 | 2.3 | 3.4 | 5.2 | -36.4 | -14.5
Cc1ccc2[nH]c(=O)c(N3CCOCC3)c(-c3ccccc3)c2c1 | 28.6 | -2.3 | -3.9 | 77.6* | 9.4 | -6.6
COc1cc(C(=O)O)c2ccccc2n1 | nt | 1.3 | nt | nt | -3.2 | -6.2
O=C(Oc1ccc(=O)n(-c2ccccc2)n1)c1ccc(Cl)cc1 | -34.4 | 0.3 | 50.6* | 3.5 | -5.0 | -1.2
Cc1nn(-c2ccccc2)c(N2CCCCC2)c1/C=N/O | -16.7 | -0.8 | -11.1 | 54.2* | 3.4 | 0.2
CCCc1cc(C(=O)NC2CCCCC2)no1 | 43.3* | -2.3 | 0.3 | -1.6 | 0.9 | -2.8
Cn1c(SCC(=O)N2CCCC2=O)nnc1-c1ccccc1F | nt | 18.9* | nt | nt | 5.8 | 5.2
COc1ccc(/C=C/C(=O)c2ccc(NC3=NCCCS3)cc2)cc1OC | nt | 10.4* | nt | nt | -38.6 | 2.0
SMILES | BB579 growth dn | Efa HMGR inh | Yeast lifespan up | Measles CPE | Arbovirus inh | Rad51 HR inh
Cn1c(-c2ccc(N)cc2)nc2ccccc21 | -57.3 | -0.6 | -12.2 | 21.8* | -2.1 | 9.7
COc1ccc(S(=O)(=O)N(C)C)cc1NC(=O)CSc1nnc(-c2cccnc2)o1 | nt | 12.7* | nt | nt | 10.3 | 7.9
Cc1cccc(N2C(=O)C3C4CC(=O)C(c5ccccc54)C3C2=O)c1C (configuration not stated) | nt | -1.4 | nt | nt | 4.1 | -12.2
COc1cc(S(=O)(=O)N2CCCCC2)ccc1NC(C)=O | 13.6 | -11.4 | -10.8 | 51.7* | 2.9 | -14.9
CC1=C(C(=O)OCC(C)C)C(c2ccsc2)C2=C(CCCC2=O)N1 (configuration not stated) | -37.0 | -2.1 | -0.2 | 1.1 | -17.9 | 11.3
CC(C)(C)c1ccc(NC(=O)Nc2ccc3ccccc3n2)cc1 | nt | nt | nt | nt | nt | -0.8

Screening data deposited in PubChem by several laboratories.
